Laboratory results taken from ChEMBL document CHEMBL1131311, “Discovery of a novel, potent, and orally active nonpeptide antagonist of the human luteinizing hormone-releasing hormone (LHRH) receptor” (J Med Chem, 1998).

Biological target: T1, Gonadotropin-releasing hormone receptor (Homo sapiens, UniProt P30968)
T1 sequence (P30968 whole entry): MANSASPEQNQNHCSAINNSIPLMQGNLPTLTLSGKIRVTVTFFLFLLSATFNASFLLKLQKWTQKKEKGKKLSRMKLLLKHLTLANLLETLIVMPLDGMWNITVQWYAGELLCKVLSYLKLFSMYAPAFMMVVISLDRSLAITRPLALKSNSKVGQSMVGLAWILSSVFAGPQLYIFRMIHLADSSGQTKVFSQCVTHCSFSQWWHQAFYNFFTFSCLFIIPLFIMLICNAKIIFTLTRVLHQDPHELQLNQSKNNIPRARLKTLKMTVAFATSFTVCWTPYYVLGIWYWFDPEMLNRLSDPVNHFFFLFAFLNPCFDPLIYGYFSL
Assay: The Compound was tested for the concentration to inhibit 50% of [125 I ]leuprorelin binding to the cloned human Leutinizing releasing hormone receptor (LHRH) receptor.
Procedure, shortened: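 Membranes from CHO cells stably expressing cloned human LHRH receptor (0.2 mg/mL) incubated with [125I]leuprorelin (0.15 nM) and graded compound in Tris/EDTA/BSA buffer with protease inhibitors, pH 7.5, 60 min at 25 °C. Filtration on PEI-coated glass fiber, gamma counting. Nonspecific binding with 1 µM unlabeled leuprorelin. IC50 from pseudo-Hill fit. Means of ≥3 determinations.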

- IC50: 4 nM
Structure (SMILES): CCOC(=O)c1cn(Cc2c(F)cccc2F)c2sc(-c3ccc(N)cc3)c(CN(C)Cc3ccccc3)c2c1=O
